Holding throughout (type): functional, cell-based
Assay [1] concerns THP-1. Briefly: Cytotoxicity against human THP1 cells after 24 hrs by MTT assay. Conditions: THP-1, 24 h. Put shortly:
(§1)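 Cells kept in RPMI-1640 with 10% heat-inactivated FBS, 1 mM NaHCO3, 2 mM L-glutamine and 100 units/ml antibiotic. Seeded at 2 × 10^4 per well in 0.1 ml, left overnight, then given graded compound from DMSO stocks for 24 h. MTT added for a further 3 h at 37 °C, formazan dissolved in DMSO and read at 570 nm. Percent viability inhibition taken against untreated control; IC50 from linear regression.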
A general note: Tetrazolium dyes change colour on reduction, which living cells bring about.

Assay [2] deals with U-937. The assay can be described thus: Cytotoxicity against human U937 cells after 24 hrs by MTT assay. Conditions: U-937, 24 h. Put shortly: as §1
Assay [3] concerns COLO 205. The assay can be described thus: Cytotoxicity against human COLO205 cells after 24 hrs by MTT assay. Conditions: COLO 205, 24 h. Put shortly: as §1

Converted amounts (≈) assume the structure as drawn.

Here are results for 16 compounds from ChEMBL document CHEMBL1806442, “Synthesis of novel alkyltriazole tagged pyrido[2,3-d]pyrimidine derivatives and their anticancer activity” (Eur J Med Chem, 2011).

One may read the IC50 as the concentration needed to halve the response being measured. Read a high IC50 as weaker potency in that assay. `COc1cc([C@@H]2c3cc4c(cc3[C@@H](O[C@@H]3O[C@@H]5CO[C@@H](C)O[C@H]5[C@H](O)[C@H]3O)[C@H]3COC(=O)[C@H]23)OCO4)cc(OC)c1O` [ETOPOSIDE]: the results for the IC50 in assay [1], in assay [2] and in assay [3] were 2.16 µg/mL (≈ 3.67 µM), 17.9 µg/mL (≈ 30.5 µM) and 7.24 µg/mL (≈ 12.3 µM), respectively.
As for `CCCCCCCCCCn1cc(Cn2c(C)nc3nc(-c4ccccc4)cc(C(F)(F)F)c3c2=O)nn1`, the IC50 in assay [1] amounted to 11.3 µg/mL (≈ 21.4 µM); in assay [2], 6.2 µg/mL (≈ 11.8 µM); in assay [3] it was 15 µg/mL (≈ 28.5 µM).
`CCc1nc2nc(-c3ccccc3)cc(C(F)(F)F)c2c(=O)n1Cc1cn(CCC(F)(F)C(F)(F)C(F)(F)C(F)(F)C(F)(F)C(F)(F)C(F)(F)C(F)(F)F)nn1`: the concentration for half-maximal inhibition (IC50) in assay [1], in assay [2] and in assay [3] was > 200 µg/mL in each case.
In the case of `CCc1nc2nc(-c3ccccc3)cc(C(F)(F)F)c2c(=O)n1Cc1cn(CCC(F)(F)C(F)(F)C(F)(F)C(F)(F)C(F)(F)C(F)(F)F)nn1`, the IC50 in assay [1], in assay [2] and in assay [3] was > 200 µg/mL throughout.
Regarding `CCCCCCCCCCn1cc(Cn2cnc3nc(-c4ccccc4)cc(C(F)(F)F)c3c2=O)nn1`, the figures for the IC50 in assay [1], in assay [2] and in assay [3] were 16.9 µg/mL (≈ 33 µM), 8.16 µg/mL (≈ 15.9 µM) and 19.2 µg/mL (≈ 37.6 µM), respectively.
For `Cc1nc(OCc2cn(CCC(F)(F)C(F)(F)C(F)(F)C(F)(F)C(F)(F)C(F)(F)C(F)(F)C(F)(F)F)nn2)c2c(C(F)(F)F)cc(-c3ccccc3)nc2n1`, the IC50 is 107 µg/mL (≈ 129 µM) in assay [1], 22.4 µg/mL (≈ 26.9 µM) in assay [2] and > 200 µg/mL in assay [3].
As to `CCc1nc(OCc2cn(CCC(F)(F)C(F)(F)C(F)(F)C(F)(F)C(F)(F)C(F)(F)F)nn2)c2c(C(F)(F)F)cc(-c3ccccc3)nc2n1`, the values for the half-maximal inhibitory concentration (IC50) in assay [1], in assay [2] and in assay [3] were > 200 µg/mL, 9.22 µg/mL (≈ 12.4 µM) and > 200 µg/mL, respectively.
As for `Cc1nc2nc(-c3ccccc3)cc(C(F)(F)F)c2c(=O)n1Cc1cn(CCC(F)(F)C(F)(F)C(F)(F)C(F)(F)C(F)(F)C(F)(F)C(F)(F)C(F)(F)F)nn1`, the values for the half-inhibitory concentration (IC50) in assay [1], in assay [2] and in assay [3] were > 200 µg/mL, 124 µg/mL (≈ 149 µM) and > 200 µg/mL, respectively.
In the case of `CCCCCCc1nc2nc(-c3ccccc3)cc(C(F)(F)F)c2c(=O)n1Cc1cn(CCC(F)(F)C(F)(F)C(F)(F)C(F)(F)C(F)(F)C(F)(F)F)nn1`, the IC50 is > 200 µg/mL in assay [1], 7.56 µg/mL (≈ 9.42 µM) in assay [2] and 132 µg/mL (≈ 165 µM) in assay [3].
In the same order, the values of `CC(C)c1nc2nc(-c3ccccc3)cc(C(F)(F)F)c2c(=O)n1Cc1cn(CCC(F)(F)C(F)(F)C(F)(F)C(F)(F)C(F)(F)C(F)(F)C(F)(F)C(F)(F)F)nn1` are 142 µg/mL (≈ 165 µM), 8.35 µg/mL (≈ 9.7 µM) and > 200 µg/mL.
With `Cc1nc2nc(-c3ccccc3)cc(C(F)(F)F)c2c(=O)n1Cc1cn(CCC(F)(F)C(F)(F)C(F)(F)C(F)(F)C(F)(F)C(F)(F)F)nn1`, the IC50 in assay [1], in assay [2] and in assay [3] was > 200 µg/mL throughout.
`CCCCCCCCCCn1cc(Cn2c(CC)nc3nc(-c4ccccc4)cc(C(F)(F)F)c3c2=O)nn1`: the half-inhibitory concentration (IC50) in assay [1] was 82.6 µg/mL (≈ 153 µM); in assay [2], 17.8 µg/mL (≈ 33 µM); in assay [3] it was > 200 µg/mL.
For `O=c1c2c(C(F)(F)F)cc(-c3ccccc3)nc2ncn1Cc1cn(CCC(F)(F)C(F)(F)C(F)(F)C(F)(F)C(F)(F)C(F)(F)C(F)(F)C(F)(F)F)nn1`, the IC50 is 79.1 µg/mL (≈ 96.7 µM) in assay [1], > 200 µg/mL in assay [2] and 163 µg/mL (≈ 199 µM) in assay [3].
In the same order, the values of `CCCCCCc1nc2nc(-c3ccccc3)cc(C(F)(F)F)c2c(=O)n1Cc1cn(CCC(F)(F)C(F)(F)C(F)(F)C(F)(F)C(F)(F)C(F)(F)C(F)(F)C(F)(F)F)nn1` are > 200 µg/mL, > 200 µg/mL and > 200 µg/mL.
Take `Cc1nc2nc(-c3ccccc3)cc(C(F)(F)F)c2c(=O)n1Cc1cn(-c2ccccc2)nn1`: the 50% inhibitory concentration (IC50) in assay [1], in assay [2] and in assay [3] was > 200 µg/mL in each case.
Consider `FC(F)(F)c1cc(-c2ccccc2)nc2nc(-c3ccccc3)nc(OCc3cn(CCC(F)(F)C(F)(F)C(F)(F)C(F)(F)C(F)(F)C(F)(F)C(F)(F)C(F)(F)F)nn3)c12`, for which the IC50 in assay [1] is > 200 µg/mL; in assay [2] it was 44.4 µg/mL (≈ 49.6 µM); in assay [3], > 200 µg/mL.
